Results pooled from the literature.
pIC50: −log10 of the molar value.
Cell line: MIA PaCa-2
Effect on: cell growth or viability

SMILES | technique | time | endpoint | value
CCCOc1ccc2[nH]cc(C(=O)C(C#N)=Cc3cn(CC)c4ccccc34)c2c1 | MTT | 48 h | pIC50 | 5.28
Cc1cc(=O)oc2cc(OCCCCSC#N)ccc12 | SRB | – | GI50 | 6.3 µM
Cc1sc2c(c1C)C(c1ccc(Cl)cc1)=N[C@@H](CC(=O)NCCCCNC(=O)COc1cccc3c1C(=O)N(C1CCC(=O)NC1=O)C3=O)c1nnc(C)n1-2 (some centres unmarked) | CCK-8 | 72 h | pIC50 | < 5.00
O=C1C(Cl)=C(NCCN2CCOCC2)C(=O)c2ccccc21 | MTT | – | pIC50 | 4.71
CC(=O)N1CCC(Nc2cc(C(=O)NC[C@H](O)CN3CCc4ccccc4C3)ncn2)CC1 | CCK-8 | 72 h | pIC50 | < 4.00
COc1ccc2c(C(=O)C(C#N)=Cc3cn(C)c4ccccc34)c[nH]c2c1 | MTT | 48 h | pIC50 | < 4.40
CC1=CC(=O)C(C(C)C)=CC1=O | SRB | 48 h | pIC50 | 4.48
CCOc1ccc2[nH]cc(C(=O)C(C#N)=Cc3cn(C)c4ccccc34)c2c1 | MTT | 48 h | pIC50 | 5.87
N#CSCc1cc(=O)oc2cc(O)ccc12 | SRB | – | GI50 | 5.3 µM
O=C1C(Cl)=C(NCCCN2CCCCC2)C(=O)c2ccccc21 | MTT | – | pIC50 | 5.32
CNC(=O)c1ccccc1Nc1cc(Nc2ccc(N3CCOCC3)cc2OC)ncc1C(F)(F)F | MTT | 48 h | pIC50 | 5.75
